According to paper PMC9056700 (RSC Advances, 2020):
Where two headings read alike, the source gives them in different places. Marks after values point to notes of the source that are not given here.

Assays:
[1] = tested on: P388 mouse lymphocytic leukemia cells; conditions: cited from earlier work; for ED50: taken from a previous report
[2] = VT-1H NMR quantification of the square/folded conformational equilibrium; assay type: physicochemical; conditions: CH3CN-d3, calculated from ΔG° = ΔH° − TΔS° with van't Hoff parameters
Method in brief: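 Peptide at about 5.0 mM in CH3CN-d3, with shifts referenced to internal […] (0.00 ppm). Protons assigned by 2D-COSY and ROESY (500 ms mixing time). ΔH° and ΔS° came from a linear van't Hoff plot of ln K versus 1/T, and ΔG° at 298 K was then calculated from these parameters.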

Row | Substance | ED50 ([1]; P388 cells) | ΔG° at 298 K (conformational free energy, square to folded form) [2] | cytotoxicity (in words) ([1]; P388 cells, folded reference peptide) | cytotoxicity (in words) [1]
1 | Ascidiacyclamide [Peptide 1] | 10.5 ^a μg mL^−1 | 2.19 kJ/mol |  | 
2 | cyclo(-Ile-alloThr-D-Val-Thz-)2 (head to tail) [dASC] | >100 ^h μg mL^−1 |  | no cytotoxicity | no cytotoxicity
